# Assay results from PMC5292677 (Leukemia, 2016).
# Where “and” joins values, the source holds several entries; their conditions need not be identical. Equal values may be shown once. Entries after “also recorded” stand apart in the source; their conditions may differ.
# Columns and labels:
# [1] = tested on: JAK2^V617F-driven mouse model; details: cited from earlier work
# [2] = tested on: patients with myelofibrosis; experiment: Splenic response by palpation; type: in vivo, human
# Summary of the method: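 Spleen size was measured by palpation and response scored by IWG-MRT criteria. Assessments fell on Day 1 of Cycles 2, 3 and 4, then every 3 cycles, during daily oral dosing in continuous 28-day cycles. Analysis covered patients who completed ≥1 cycle and had baseline splenomegaly ≥5 cm.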
# [3] = tested on: patients with myelofibrosis; experiment: Bone marrow fibrosis grade; type: in vivo, human
# Summary of the method: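 Adults with myelofibrosis took the oral test compound once or twice daily in continuous 28-day cycles. Bone marrow biopsies were taken at screening (within 28 days before first dose), on Day 1 of Cycle 4, then every 3 cycles, and read at each site. Fibrosis was graded 0–3 and categorized against baseline as improved ≥1 grade, stable, or worsened ≥1 grade.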
# [4] = tested on: patients with myelofibrosis; experiment: Hemoglobin/platelet response and transfusion status; type: in vivo, human
# Summary of the method: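 Oral test compound was given QD or BID in continuous 28-day cycles. Hematologic response was scored by IWG-MRT criteria on Day 1 of Cycles 2, 3 and 4, then every 3 cycles. Transfusion dependence was defined as ≥6 units packed red cells in any rolling 12-week interval. Patients without transfusion in the 12 weeks before entry were classed transfusion-free at baseline.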
# JAK2^V617F allele burden = experiment: PD: JAK2V617F allele burden; type: in vivo, human
# Summary of the method: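 JAK2 allele burden was sampled on Day 1 of Cycles 1, 2 and 4, then every 3 cycles, during continuous 28-day oral dosing. On-treatment values were compared with the predose baseline. Analysis covered patients with ≥1 dose, a baseline value and ≥1 evaluable post-baseline assessment.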
# [5] = 36 evaluable patients, all cohorts
# [6] = individual patient with BMF improvement after 3 cycles, 125 mg QD
# [7] = individual patients with BMF improvement after 3 cycles, 300 mg QD
# [8] = patients without BMF improvement after 3 cycles (n=19)
compound,measurement,setting,value
C[C@H](Nc1cc(-c2cnn(C)c2)cc(Nc2cnccn2)n1)c1ccc(F)cc1 [NS-018],Splenomegaly,[1]; JAK2^V617F-driven mouse model,reduced splenomegaly
same,"Leukocytosis, BMF and survival",[1]; murine model,Improvements
same,Peripheral blood erythrocyte or platelet counts,[1]; murine model,without reducing
same,Median (range) cycles to splenic reduction ⩾50%,[2]; 100 mg BID,7.5 (3–12) cycles
same,Median (range) cycles to splenic reduction ⩾50%,[2]; 200 mg BID,1 cycles
same,Median (range) cycles to splenic reduction ⩾50%,[2]; 200 mg QD,3 cycles
same,Median (range) cycles to splenic reduction ⩾50%,[2]; 250 mg BID,3 cycles
same,Median (range) cycles to splenic reduction ⩾50%,[2]; 300 mg BID,1 cycles
same,Median (range) cycles to splenic reduction ⩾50%,[2]; 300 mg QD,2 (1–8) cycles
same,Median (range) cycles to splenic reduction ⩾50%,[2]; 400 mg BID,1.5 (1–2) cycles
same,Median (range) cycles to splenic reduction ⩾50%,[2]; 400 mg QD,1 cycles
same,Patients achieving ⩾50% reduction in palpable spleen size,[2]; [5],56%
same,Patients with splenic reduction of 100%,[2]; [5],31%
same,Patients with 100% splenic reduction,[2]; JAK2^V617F-negative responders,3 patients
same,Median duration of splenic response (range),[2]; all cohorts,5.5 (1–24) cycles
same,Median (range) cycles to splenic reduction ⩾50%,[2]; all dose cohorts,1 (1–12) cycles
same,Patients achieving ⩾50% reduction in spleen size,[2]; baseline spleen >10 cm,15 patients
same,Patients attaining 100% reduction in spleen size,[2]; baseline spleen ⩽10 cm,5 patients
same,Patients achieving ⩾50% reduction in palpable spleen size,[2]; evaluable patients with prior JAK2 inhibitor treatment,47%
same,Patients achieving ⩾50% reduction in palpable spleen size,[2]; evaluable patients with the JAK2^V617F mutation,50%
same,Median (range) cycles to splenic reduction ⩾50%,[2]; prior JAK2 inhibitor treatment,2 (1–12) cycles
same,Patients with 100% splenic reduction,[2]; responders with the JAK2^V617F mutation,8 patients
same,Patients with improvement of ⩾1 BMF grade,"[3]; after 3 cycles, 30 evaluable patients",37%
same,Patients with unchanged BMF grade,"[3]; after Cycle 3, 30 evaluable patients",53%
same,Patients with BMF worsening,"[3]; at completion of Cycle 3, 30 evaluable patients",10%
same,Duration of BMF grade change,"[3]; individual patient, 75 mg QD",3 cycles
same,Duration of BMF grade change,"[3]; individual patient, 125 mg QD",12 cycles
same,Duration of BMF grade change,"[3]; individual patient, 250 mg BID",2 cycles
same,Duration of BMF grade change,"[3]; individual patient, 400 mg QD",6 cycles
same,Duration of BMF grade change,"[3]; individual patients, 300 mg BID",2 cycles and 1 cycles
same,Duration of BMF grade change,"[3]; individual patients, 300 mg QD",3 cycles and 39 cycles and 9 cycles
same,Duration of BMF grade change,"[3]; individual patients, 400 mg BID",1 cycles and 12 cycles
same,Patients with BMF improvement maintained for >12 weeks,[3]; of the 11 improved after 3 cycles,5 patients
same,Patients achieving BMF improvement from baseline later in the study,[3]; of those with unchanged BMF grade after Cycle 3,6 patients
same,Hemoglobin IWG-MRT clinical improvement,[4]; all cohorts,4 patients
same,Hemoglobin improvement (⩾20 g/l increase),[4]; all cohorts,11 patients
same,Platelet IWG-MRT clinical improvement,[4]; all cohorts,1 patients
same,Platelet improvement (100% increase),[4]; all cohorts,2 patients
same,Increase in Hb of ⩾20 g/l,"[4]; individual patient with BMF improvement after 3 cycles, 75 mg QD",✓ (not CI)
same,100% increase in Plt count,[4]; [6],✓ (CI)
same,Increase in Hb of ⩾20 g/l,[4]; [6],✓ (not CI)
same,Increase in Hb of ⩾20 g/l,"[4]; individual patients with BMF improvement after 3 cycles, 300 mg BID",✓ (CI)
same,100% increase in Plt count,[4]; [7],✓ (not CI)
same,Increase in Hb of ⩾20 g/l,[4]; [7],✓ (CI)
same,Increase in Hb of ⩾20 g/l,"[4]; individual patients with BMF improvement after 3 cycles, 400 mg BID",✓ (not CI)
same,Patients achieving transfusion independence,[4]; of the 10 patients transfusion dependent at baseline,3 patients
same,Hemoglobin responses,[4]; [8],2 responses
same,Platelet responses,[4]; [8],no platelet responses
same,JAK2^V617F allele burden during treatment,JAK2^V617F allele burden; JAK2^V617F-positive patients,largely unchanged; also recorded: remained similar to the baseline value in almost all patients
same,Patients with decrease in allele burden of ⩾25%,JAK2^V617F allele burden; at Cycle 7 in one and Cycle 16 in the other,2 patients
